According to ChEMBL document CHEMBL1121917, “Structure--activity relationships in a broad-spectrum anthelmintic series. Acid chloride phenylhydrazones. 1. Aryl substitutions and chloride variations” (1981):

Key:
[1] = species on record: Canis familiaris; test: Percent reduction in Uncinaria eggs per gram, after oral treatment of 20 mg/dog dose of compound in a triple treatment; assay type: functional, Canis lupus familiaris, Egg
[2] = system: Ovis aries; test: Percent reduction in Trichostrongylus eggs per gram, after treatment with 150 mg/kg dose of compound intraperitoneally in sheep; conditions: route intraperitoneal
[3] = species on record: Mus musculus; test: Percent clearance of Hymenolepis nana from mouse after oral treatment of 1.5 mg/mouse/day; assay type: functional
Outline: (§1)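 Mice naturally carrying Syphacia obvelata were experimentally infected with Nematospiroides dubius and Hymenolepis nana, then grouped after a 2-week prepatency. Finely ground compound was suspended in aqueous 0.10% carboxymethylcellulose, 0.04% polysorbate 80 and 0.0042% polyparaben, and 0.1 mL was given orally by cannula once daily for 4 days to five mice. Necropsy followed 2 days later, scoring presence or absence of each parasite. Control clearance was subtracted from the treated clearance.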

[4] = system: Ovis aries; test: Percent reduction in Oesophagostomum eggs per gram, after treatment with 100 mg/kg dose of compound perorally in sheep; assay type: functional, Egg; conditions: route oral
Outline: (§2)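 Naturally parasitized lambs were dosed orally at the stated mg/kg. Dosing was either as a suspension of finely ground compound by stomach tube, or as ground compound weighed into gelatin capsules and given by balling gun. Activity was scored by the clinical test method: the decrease in posttreatment helminth eggs per gram.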

[5] = system: Ovis aries; test: Percent reduction in Trichostrongylus eggs per gram, after treatment with 100 mg/kg dose of compound perorally in sheep; assay type: functional, Egg; conditions: route oral
Outline: (§3)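 Naturally parasitized lambs, dosed orally either with a suspension by stomach tube or with finely ground compound in gelatin capsules by balling gun. Activity was scored by the clinical test method, meaning a significant fall in helminth egg counts after treatment.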

[6] = species on record: Canis familiaris; test: Percent reduction in Uncinaria eggs per gram, after oral treatment of 25 mg/dog dose of compound in a single treatment; assay type: functional, Canis lupus familiaris, Egg
[7] = species on record: Canis familiaris; test: Percent reduction in Ancylostoma eggs per gram, after oral treatment of 25 mg/dog dose of compound in a single treatment; assay type: functional, Canis lupus familiaris, Egg
Outline: (§4)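 Dogs naturally infected with Toxascaris leonina were experimentally infected with mixed Ancylostoma caninum and Uncinaria stenocephala larvae. Finely ground compound was given orally in gelatin capsules. Fecal egg counts were taken three times before and three times after treatment, and activity was taken as the fall in egg counts.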

[8] = system: Ovis aries; test: Percent reduction in Haemonchus eggs per gram, after treatment with 200 mg/kg dose of compound perorally in sheep; assay type: functional, Egg; conditions: dose 200 mg/kg; route oral; outline: as §2
[9] = species on record: Canis familiaris; test: Percent reduction in Uncinaria eggs per gram, after oral treatment of 10 mg/dog dose of compound in a double treatment; assay type: functional, Canis lupus familiaris, Egg
[10] = species on record: Canis familiaris; test: Percent reduction in Ancylostoma eggs per gram, after oral treatment of 10 mg/dog dose of compound in a double treatment; assay type: functional, Canis lupus familiaris, Egg; outline: as §4
[11] = system: Ovis aries; test: Percent reduction in Ostertagia eggs per gram, after treatment with 100 mg/kg dose of compound perorally in sheep; assay type: functional, Egg; conditions: route oral; outline: as §2
[12] = system: Ovis aries; test: Percent reduction in Strongyloides eggs per gram, after treatment with 200 mg/kg dose of compound perorally
[13] = species on record: Canis familiaris; test: Percent reduction in Uncinaria eggs per gram, after oral treatment of 20 mg/dog dose of compound in a single treatment; assay type: functional, Canis lupus familiaris, Egg
[14] = species on record: Canis familiaris; test: Percent reduction in Ancylostoma eggs per gram, after oral treatment of 20 mg/dog dose of compound in a single treatment; assay type: functional, Canis lupus familiaris, Egg; outline: as §4
[15] = species on record: Mus musculus; test: Percent clearance of Syphacaia obvelata from mouse after oral treatment of 1.5 mg/mouse/day; assay type: functional; outline: as §1
[16] = system: Ovis aries; test: Percent reduction in Oesophagostomum eggs per gram, after treatment with 200 mg/kg dose of compound perorally in sheep; assay type: functional, Egg; conditions: dose 200 mg/kg; route oral; outline: as §2
[17] = system: Ovis aries; test: Percent reduction in Strongyloides eggs per gram, after treatment with 100 mg/kg dose of compound perorally in sheep; assay type: functional, Egg; conditions: route oral; outline: as §3
[18] = species on record: Canis familiaris; test: Percent reduction in Ancylostoma eggs per gram, after oral treatment of 20 mg/dog dose of compound in a triple treatment; assay type: functional, Canis lupus familiaris, Egg; outline: as §4
[19] = system: Ovis aries; test: Percent reduction in Trichuris eggs per gram, after treatment with 100 mg/kg dose of compound perorally in sheep; assay type: functional, Egg; conditions: route oral; outline: as §3
[20] = system: Ovis aries; test: Percent reduction in Ostertagia eggs per gram, after treatment with 200 mg/kg dose of compound perorally in sheep; assay type: functional, Egg; conditions: route oral; outline: as §3
[21] = system: Ovis aries; test: Percent reduction in Haemonchus eggs per gram, after treatment with 100 mg/kg dose of compound perorally in sheep; assay type: functional, Egg; conditions: route oral
Outline: (§5)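 Naturally parasitized lambs received compound orally, either as the aqueous suspension by stomach tube or as finely ground powder in gelatin capsules by balling gun. Activity was judged by the clinical test method, as a significant decrease in posttreatment helminth egg counts.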

[22] = system: Ovis aries; test: Percent reduction in Trichostrongylus eggs per gram, after treatment with 200 mg/kg dose of compound perorally in sheep; assay type: functional, Egg; conditions: route oral; outline: as §3
[23] = system: Ovis aries; test: Percent reduction in Cooperia eggs per gram, after treatment with 100 mg/kg dose of compound perorally in sheep; assay type: functional, Egg; conditions: route oral; outline: as §5
[24] = system: Ovis aries; test: Percent reduction in Haemonchus eggs per gram, after treatment of 100 mg/kg dose of compound perorally in sheep; assay type: functional, Egg; conditions: route oral; outline: as §5

CCCCOc1ccc(/C(Cl)=N/Nc2ccccc2)cc1 gave a Reduction [1] of 100%, a Reduction [2] of 0% and a Parasite_Clearance [3] of 100%. For the same compound, the Reduction [4] was 100%, the Reduction [5] was 100% and the Reduction [6] was 67%. The Reduction [7] was 100%, the Reduction [8] was 100% and the Reduction [9] was 75%. The Reduction [10] was 92%, the Reduction [11] was 100% and the Reduction [12] was 100%. For the same compound, the Reduction [13] was 86%, the Reduction [14] was 86% and the Parasite_Clearance [15] was 100%. The Reduction [16] was 100%, the Reduction [17] was 32% and the Reduction [18] was 0%. For the same compound, the Reduction [19] was 100%, the Reduction [20] was 100% and the Reduction [21] was 100%. The Reduction [22] was 100%.
Compound Cl/C(=N\Nc1ccc(Cl)c(Cl)c1Cl)c1ccccc1 has a Reduction [4] of 0%, a Reduction [5] of 0% and a Reduction [23] of 89%. For the same compound, the Reduction [11] was 0%, the Reduction [17] was 95% and the Reduction [19] was 0%. For the same compound, the Reduction [24] was 0%.
